Source: ChEMBL document CHEMBL4414601 (J Med Chem, 2019)
In brackets after ≈: the same amount, converted by molar mass. Activity calls are given as the source filed them. The rule behind the calls is not given here.

Key:
Plasmodium falciparum [1] = experiment: Antiplasmodial activity against Plasmodium falciparum 3D7A erythrocytic stage assessed as reduction in [3H]hypoxanthine incorporation preincubated for 24 hrs followed by [3H]hypoxanthine addition and measured after 24 hrs by microbeta scintillation counting method; type: functional, organism-based
In short: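 Nine threefold serial dilutions from 5 μM top concentration. Incubated 24 h at 37 °C under 5% CO2/5% O2/90% N2, then 0.2 μCi [3H]-hypoxanthine per well for another 24 h. Cells harvested on glass fibre filters and counted. Data normalized to compound-free parasitized RBCs; IC50 fitted.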

[2] = Lipophilicity, LogD of compound by reverse phase HPLC analysis
[3] = Aqueous solubility of compound; details: buffer
[4] = molecular target: Voltage-gated inwardly rectifying potassium channel KCNH2 (Homo sapiens, UniProt Q12809); experiment: Inhibition of human ERG expressed in CHO cells by Q-patch clamp assay
L929 = experiment: Cytotoxicity against mouse L929 cells assessed as reduction in viability by dual luciferase reporter gene assay; type: ADME, cell-based
[5] = Permeability of compound by PAMPA
[6] = Clearance in mouse liver microsomes at 0.5 uM measured up to 45 mins in presence of NADPH by HPLC-MS/MS analysis; type: ADME, Microsome
[7] = Clearance in rat liver microsomes at 0.5 uM measured up to 45 mins in presence of NADPH by HPLC-MS/MS analysis; type: ADME, Microsome
[8] = Clearance in human liver microsomes at 0.5 uM measured up to 45 mins in presence of NADPH by HPLC-MS/MS analysis; type: ADME, Microsome
Plasmodium falciparum [9] = experiment: (§1) Antiplasmodial activity against Plasmodium falciparum 3D7A asexual erythrocytic stage assessed as reduction in [3H]hypoxanthine incorporation preincubated for 48 hrs followed by [3H]hypoxanthine addition and measured after 24 hrs by microbeta scintillation counting method; type: functional, organism-based
Plasmodium falciparum [10] = experiment: as §1, with “3D7A harboring with PKG T618Q mutant” for “3D7A”; type: functional, organism-based
Plasmodium falciparum [11] = experiment: as §1, with “3D7A harboring with PKG T618Q mutant” for “3D7A”, “72” for “48”; type: functional, organism-based
Plasmodium falciparum [12] = experiment: Antiplasmodial activity against Plasmodium falciparum 3D7A erythrocytic stage assessed as reduction in [3H]hypoxanthine incorporation preincubated for 24 to 120 hrs followed by subculture in absence of compound and measured after 21 to 28 days by microbeta scintillation counting method; type: functional, organism-based
In short: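 P. falciparum 3D7A cultures were drug-exposed for 120 h, with samples taken every 24 h (24, 48, 72, 96 and 120 h). Viable parasites were quantified by limiting dilution, counting wells with growth after 21 and 28 days by [3H]-hypoxanthine incorporation.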

[13] = molecular target: cGMP-dependent protein kinase (Plasmodium falciparum, UniProt W7JX98); experiment: Inhibition of Plasmodium falciparum full length N-terminal His-tagged PKG expressed in Escherichia coli RosettaTM 2(DE3) pLysS cells using FAM-GRTGRRNSI-NH2 as substrate preincubated for 30 mins followed by ATP addition and measured after 30 mins by microfluidic mobility shift assay
Plasmodium falciparum [14] = experiment: Antiplasmodial activity against Plasmodium falciparum 3D7A asexual erythrocytic stage assessed as reduction in [3H]hypoxanthine incorporation preincubated for 72 hrs followed by [3H]hypoxanthine addition and measured after 24 hrs by microbeta scintillation counting method; type: functional, organism-based
[15] = molecular target: T1, Calcium-dependent protein kinase 4 (Plasmodium falciparum (isolate 3D7), UniProt Q8IBS5); experiment: Binding affinity to CDPK4 in Plasmodium falciparum 3D7 blood stage extract incubated for 1 hr by kinobeads based pull down assay; details: read-out: Kd(app)
T1 sequence (Q8IBS5 whole entry): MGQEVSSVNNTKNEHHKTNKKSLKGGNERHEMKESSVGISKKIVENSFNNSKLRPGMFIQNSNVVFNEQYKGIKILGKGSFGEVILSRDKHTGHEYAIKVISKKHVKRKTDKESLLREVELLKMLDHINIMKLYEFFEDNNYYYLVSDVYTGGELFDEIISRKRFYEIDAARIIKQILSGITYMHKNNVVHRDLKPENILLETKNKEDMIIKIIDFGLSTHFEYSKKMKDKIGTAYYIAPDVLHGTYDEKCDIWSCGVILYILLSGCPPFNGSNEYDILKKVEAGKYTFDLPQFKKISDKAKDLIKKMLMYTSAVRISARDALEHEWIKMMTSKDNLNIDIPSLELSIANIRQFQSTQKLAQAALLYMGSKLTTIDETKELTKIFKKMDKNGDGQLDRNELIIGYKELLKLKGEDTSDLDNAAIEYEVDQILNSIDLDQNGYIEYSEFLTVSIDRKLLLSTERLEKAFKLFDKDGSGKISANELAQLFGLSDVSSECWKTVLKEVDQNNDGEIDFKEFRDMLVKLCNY
In short: (§2)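 Chemoproteomic competition used kinobeads or Sepharose beads derivatized with ligand at 1 mM. Free compound was tested at six concentrations between 0.08 and 20 μM, in two independent experiments. Proteins were SP3-digested, TMT 10-plex labelled and measured by LC-MS/MS. IC50s came from competition curves, and apparent Kd was corrected for protein depletion by the beads.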

[16] = molecular target: T1, Calcium-dependent protein kinase 4; experiment: Binding affinity to CDPK4 in Plasmodium falciparum 3D7 blood stage extract incubated for 1 hr in presence of ATP-competitive kinase inhibitor by kinobeads based pull down assay; details: read-out: Kd(app); in short: as §2
[17] = molecular target: T2, Calcium-dependent protein kinase 1 (Plasmodium falciparum, UniProt P62344); experiment: Binding affinity to CDPK1 in Plasmodium falciparum 3D7 blood stage extract incubated for 1 hr by kinobeads based pull down assay; details: read-out: Kd(app); in short: as §2
[18] = molecular target: T2, Calcium-dependent protein kinase 1; experiment: Binding affinity to CDPK1 in Plasmodium falciparum 3D7 blood stage extract incubated for 1 hr in presence of ATP-competitive kinase inhibitor by kinobeads based pull down assay; details: read-out: Kd(app); in short: as §2
Casein kinase I = molecular target: T3, Casein kinase I (Plasmodium falciparum (isolate 3D7), UniProt Q8IHZ9); experiment: Binding affinity to CK1 in Plasmodium falciparum 3D7 blood stage extract incubated for 1 hr by kinobeads based pull down assay; details: read-out: Kd(app)
T3 sequence (Q8IHZ9 whole entry): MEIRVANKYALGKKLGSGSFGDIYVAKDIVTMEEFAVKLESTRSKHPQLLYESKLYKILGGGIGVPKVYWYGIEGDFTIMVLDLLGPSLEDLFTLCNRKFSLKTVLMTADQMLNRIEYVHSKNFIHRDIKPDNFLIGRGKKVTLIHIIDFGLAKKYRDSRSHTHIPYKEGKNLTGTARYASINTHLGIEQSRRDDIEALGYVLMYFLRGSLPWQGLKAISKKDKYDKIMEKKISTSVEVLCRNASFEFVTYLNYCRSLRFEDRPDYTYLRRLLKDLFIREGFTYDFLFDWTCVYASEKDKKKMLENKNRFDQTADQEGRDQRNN
In short: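 Chemoproteomic competition binding: Sepharose beads derivatized at 1 mM with the immobilized ligand (kinobeads prepared likewise). Free compound competed at six concentrations, 0.08–20 μM. Proteins were SP3-digested, TMT 10-plex labelled and quantified by LC-MS/MS on an Orbitrap. IC50 from the competition curve; apparent Kd corrected for protein depletion by the beads. Two independent experiments.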

[19] = Binding affinity to GSK3 in Plasmodium falciparum 3D7 blood stage extract incubated for 1 hr by kinobeads based pull down assay; details: read-out: Kd(app)
In short: (§3)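 The free compound competed over six concentrations from 0.08 to 20 μM. Proteins were digested by a modified SP3 protocol, labelled with TMT 10-plex and quantified by LC-MS/MS. Apparent Kd was derived from IC50 corrected for bead depletion. Two independent experiments were run.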

[20] = Binding affinity to GSK3 in Plasmodium falciparum 3D7 blood stage extract incubated for 1 hr in presence of ATP-competitive kinase inhibitor by kinobeads based pull down assay; details: read-out: Kd(app); in short: as §3
[21] = Binding affinity to SRPK2 in Plasmodium falciparum 3D7 blood stage extract incubated for 1 hr in presence of ATP-competitive kinase inhibitor by kinobeads based pull down assay; details: read-out: Kd(app); in short: as §3
[22] = system: Plasmodium falciparum 3D7
Plasmodium falciparum [23] = experiment: Antiplasmodial activity against […] of Plasmodium falciparum NF54 assessed as reduction in male gametocytes activation preincubated for 48 hrs followed by gametocytes activation and measured after 24 hrs by fluorescence based automated inverted microscopic analysis; type: functional, organism-based
In short: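 Gametocyte activation was triggered by reduced temperature and ookinete medium containing xanthurenic acid. Male exflagellation centres were detected from a 10-frame video, scoring pixel changes caused by flagellar movement shifting surrounding cells.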

Plasmodium falciparum [24] = experiment: Antiplasmodial activity against […] of Plasmodium falciparum NF54 assessed as reduction in female gametocytes activation preincubated for 48 hrs followed by gametocytes activation and measured after 24 hrs by fluorescence based automated inverted microscopic analysis; type: functional, organism-based
In short: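 NF54 gametocytes were activated by lowered temperature plus ookinete medium with xanthurenic acid and anti-Pfs25-Cy3 antibody (1/2000 final dilution). Cultures were then kept at 26 °C for 24 h in the dark. Activated females were counted by Cy3 anti-Pfs25 fluorescence, with events gated on size, roundness and fluorescence intensity.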

Chain of cGMP-dependent protein kinase (W7JX98 whole entry): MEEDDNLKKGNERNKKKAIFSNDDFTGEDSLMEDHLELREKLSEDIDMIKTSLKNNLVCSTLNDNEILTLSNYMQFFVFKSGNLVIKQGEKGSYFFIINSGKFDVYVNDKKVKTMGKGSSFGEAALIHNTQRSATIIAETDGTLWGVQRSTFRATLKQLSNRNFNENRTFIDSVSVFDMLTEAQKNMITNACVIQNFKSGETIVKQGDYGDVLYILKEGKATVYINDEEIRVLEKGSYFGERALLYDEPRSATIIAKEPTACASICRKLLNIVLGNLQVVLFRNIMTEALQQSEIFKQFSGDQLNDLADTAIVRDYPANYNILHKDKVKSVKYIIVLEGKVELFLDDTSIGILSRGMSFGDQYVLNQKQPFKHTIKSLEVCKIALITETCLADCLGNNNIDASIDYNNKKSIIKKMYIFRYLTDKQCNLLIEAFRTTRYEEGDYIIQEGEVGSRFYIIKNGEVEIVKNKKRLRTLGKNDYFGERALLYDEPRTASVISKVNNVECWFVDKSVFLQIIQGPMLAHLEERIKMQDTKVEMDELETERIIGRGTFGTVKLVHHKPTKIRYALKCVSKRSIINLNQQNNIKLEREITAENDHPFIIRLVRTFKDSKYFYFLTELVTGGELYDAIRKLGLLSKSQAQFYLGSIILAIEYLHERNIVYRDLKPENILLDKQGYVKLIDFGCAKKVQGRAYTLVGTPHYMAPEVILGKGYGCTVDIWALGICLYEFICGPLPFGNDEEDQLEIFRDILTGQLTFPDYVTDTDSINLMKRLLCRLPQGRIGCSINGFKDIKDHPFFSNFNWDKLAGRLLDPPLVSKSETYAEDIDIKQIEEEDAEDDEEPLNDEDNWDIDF
Chain of Voltage-gated inwardly rectifying potassium channel KCNH2 (Q12809 whole entry): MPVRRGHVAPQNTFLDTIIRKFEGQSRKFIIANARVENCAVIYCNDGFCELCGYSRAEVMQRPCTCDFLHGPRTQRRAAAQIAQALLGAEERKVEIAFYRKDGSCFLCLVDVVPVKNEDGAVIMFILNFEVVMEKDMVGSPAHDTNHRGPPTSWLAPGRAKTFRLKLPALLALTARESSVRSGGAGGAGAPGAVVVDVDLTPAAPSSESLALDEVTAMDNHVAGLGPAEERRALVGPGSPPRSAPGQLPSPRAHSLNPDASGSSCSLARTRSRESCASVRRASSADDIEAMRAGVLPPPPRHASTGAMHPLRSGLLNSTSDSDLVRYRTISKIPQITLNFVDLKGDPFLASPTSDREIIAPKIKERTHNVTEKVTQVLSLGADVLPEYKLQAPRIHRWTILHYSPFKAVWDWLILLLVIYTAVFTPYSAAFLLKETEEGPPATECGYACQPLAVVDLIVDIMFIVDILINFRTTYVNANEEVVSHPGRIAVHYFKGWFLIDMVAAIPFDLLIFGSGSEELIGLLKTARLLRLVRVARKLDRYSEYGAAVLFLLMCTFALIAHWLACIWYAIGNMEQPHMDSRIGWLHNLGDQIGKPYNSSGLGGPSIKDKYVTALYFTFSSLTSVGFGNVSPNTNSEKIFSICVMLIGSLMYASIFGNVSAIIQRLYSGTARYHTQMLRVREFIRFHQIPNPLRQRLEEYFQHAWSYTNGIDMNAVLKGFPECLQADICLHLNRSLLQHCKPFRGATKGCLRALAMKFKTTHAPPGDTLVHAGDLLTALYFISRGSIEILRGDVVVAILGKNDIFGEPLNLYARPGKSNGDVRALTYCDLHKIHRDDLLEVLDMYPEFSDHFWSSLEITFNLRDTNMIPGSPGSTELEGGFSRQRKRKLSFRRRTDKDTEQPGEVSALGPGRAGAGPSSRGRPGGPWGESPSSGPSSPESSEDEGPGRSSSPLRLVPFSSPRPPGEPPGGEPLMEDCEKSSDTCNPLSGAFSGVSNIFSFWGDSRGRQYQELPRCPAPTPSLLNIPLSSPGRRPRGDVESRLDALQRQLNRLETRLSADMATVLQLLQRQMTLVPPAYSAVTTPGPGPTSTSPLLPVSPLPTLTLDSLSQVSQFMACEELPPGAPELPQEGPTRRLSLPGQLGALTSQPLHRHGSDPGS
T2 sequence (P62344 whole entry): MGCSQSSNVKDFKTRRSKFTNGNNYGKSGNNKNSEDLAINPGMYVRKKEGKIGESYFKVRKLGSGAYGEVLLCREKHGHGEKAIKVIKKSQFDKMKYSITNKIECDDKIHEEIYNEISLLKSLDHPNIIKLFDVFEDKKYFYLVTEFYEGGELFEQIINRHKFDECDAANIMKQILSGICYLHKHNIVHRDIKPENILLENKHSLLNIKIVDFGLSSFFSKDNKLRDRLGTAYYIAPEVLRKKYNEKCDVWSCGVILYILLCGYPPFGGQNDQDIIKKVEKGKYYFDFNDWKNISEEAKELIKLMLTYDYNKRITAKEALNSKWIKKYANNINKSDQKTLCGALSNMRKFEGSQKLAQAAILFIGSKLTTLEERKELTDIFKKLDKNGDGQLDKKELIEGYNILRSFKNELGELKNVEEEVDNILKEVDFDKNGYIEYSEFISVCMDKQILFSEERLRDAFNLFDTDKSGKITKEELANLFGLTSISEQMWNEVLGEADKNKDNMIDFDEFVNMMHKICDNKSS

SMILES | EC50 (Plasmodium falciparum [1]) [nM] | chromatographic logD [2] | solubility [3] [µM] | IC50 [4] [nM] | EC50 (L929) [nM] | Papp [5] [×10⁻⁶ cm/s] | CLH [6] [mL/min/g] | CLH [7] [mL/min/g] | CLH [8] [mL/min/g] | IC50 [13] [nM] | EC50 (Plasmodium falciparum [23]) [nM] | EC50 (Plasmodium falciparum [24]) [nM] | other results
CN1CCC(c2nc(-c3ccc(F)c(NS(C)(=O)=O)c3)c(-c3ccnc(NCC4CC4)n3)s2)CC1 | 1020 | 3.2 | 311 (≈ 161 µg/mL) | 1340 | 17000 | 34 | 1.32 | 6.22 | 0.49 |  |  |  | EC50 (Plasmodium falciparum [9]): 1020 nM; EC50 (Plasmodium falciparum [10]): > 5000 nM; EC50 (Plasmodium falciparum [11]): 3900 nM; Activity (Plasmodium falciparum [12]): inactive
Fc1ccc(-c2nc(C3CCNCC3)sc2-c2ccnc(Nc3cnccn3)n2)cc1 | 600 | 2.32 | 68 (≈ 29.5 µg/mL) |  | 3200 | 16 | 0.72 | 0.49 | 0.4 | 5 |  |  | EC50 (Plasmodium falciparum [9]): 1360 nM; EC50 (Plasmodium falciparum [14]): 690 nM; EC50 (Plasmodium falciparum [10]): 820 nM; EC50 (Plasmodium falciparum [11]): 880 nM
Cc1cc(Nc2nccc(-c3sc(C4CCNCC4)nc3C3CC3)n2)ccn1 | 270 | 1.99 | 342 (≈ 134 µg/mL) |  | 8900 | 18 | 0.87 | 1.18 | 0.4 |  |  |  | Activity (Plasmodium falciparum [12]): Active
Cc1cc(Nc2nccc(-c3sc(C4CCNCC4)nc3CN3CCCCC3)n2)ccn1 | 190 |  |  |  | 20000 | 1 |  |  |  |  |  |  | Activity (Plasmodium falciparum [12]): Active
Fc1ccc(-c2nc(C3CCNCC3)sc2-c2ccnc(NCCN3CCSCC3)n2)cc1 | 4030 | 2.84 | 491 (≈ 238 µg/mL) |  | 15100 | 31 |  |  |  |  |  |  | Kd [15]: 60 nM; Kd [16]: 60 nM; Kd [17]: 2100 nM; Kd [18]: 2100 nM; Kd (Casein kinase I): 1500 nM; Kd [19]: 5300 nM; Kd [20]: 5300 nM; Kd [21]: > 20000 nM; Kd(app) [22]: inactive
Fc1ccc(-c2nc(C3CCNCC3)sc2-c2ccnc(Nc3nncs3)n2)cc1 | 1020 | 1.82 | 66 (≈ 29 µg/mL) | 2500 | 2800 | < 1 | 0.67 | 0.46 | 0.55 |  | 140 | 380 | 
OC(CNc1nccc(-c2sc(C3CCNCC3)nc2-c2ccc(F)cc2)n1)c1ccncc1 (stereo unspecified) |  | 1.79 | 225 (≈ 107 µg/mL) | 28200 | 15100 | 1 | 2.08 | 0.77 | 5.8 |  | 3670 | 10600 | 
Cc1cc(Nc2nccc(-c3sc(C4CCNCC4)nc3-c3ccc(F)cc3)n2)on1 | 2650 | 2.61 | 66 (≈ 28.8 µg/mL) |  | 2300 | 12 |  |  |  | 3 |  |  | 
Fc1ccc(-c2nc(N3CCCC3)sc2-c2ccnc(Nc3ccc(N4CCNCC4)cc3)n2)cc1 | 770 | 4.43 | 54 (≈ 27.1 µg/mL) |  | 3800 | 27 | 1.56 | 0.81 | 0.59 | 2 |  |  | 
Nc1nc(-c2ccc(F)cc2)c(-c2ccnc(Nc3ccc(N4CCNCC4)cc3)n2)s1 | 1750 | 2.42 | 24.5 (≈ 11 µg/mL) | 35500 | 1800 |  | 1.47 | 1.98 | 0.52 |  | 150 | 190 | 
CN1CCN(c2ccc(Nc3nccc(-c4sc(C5CCNCC5)nc4-c4ccc(F)cc4)n3)cc2)CC1 | 700 | 2.79 | 41 (≈ 21.7 µg/mL) | 13200 | 3800 | 11 | 0.96 | 1.27 | 0.53 | 0.6 | 260 | 300 | 
